# Screening data (PubChem)
# NALP1 yeast inh: blocks the NALP1 inflammasome reconstituted in yeast; S. cerevisiae NALP1/ASC/caspase-1 growth, X-gal OD620, 72 h; inhibition, % at 10 µM; 0.61% of 280,000 active; AID 2071; in the data active = inhibition mostly above about 24%, no sharp cut-off; inactive = mostly below about 32%
# VIM-2 inh: inhibitors of Pseudomonas aeruginosa VIM-2 metallo-beta-lactamase | purified VIM-2, nitrocefin hydrolysis, epi-absorbance fluorescence | inhibition, % at 5.6 µM | 0.89% of 290,000 active | AID 1527;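 active = inhibition above the mean of all tested compounds plus 3 SD, cutoff set per screening run, cut at about 7.5% in these data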;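 also: red hydrolysis product quenches plate fluorescence so inhibitors raise well fluorescence; 0% = enzyme with DMSO and 100% = DMSO without enzyme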
# IMP-1 inh: blocks Pseudomonas aeruginosa IMP-1 metallo-beta-lactamase. purified IMP-1, nitrocefin hydrolysis, epi-absorbance fluorescence. inhibition, % at 5.6 µM. 0.45% of 290,000 active;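 active = inhibition above the mean plus 3 SD of all compounds in the same screening run, cut at about 4.5% in these data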;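 also: 0% = IMP-1 with DMSO and 100% = DMSO wells lacking enzyme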
#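 System: Purified IMP-1 | Read-out basis: Percent enzyme inhibition | Controls: IMP-1 with DMSO as 0%, enzyme-free DMSO as 100% | Replicates: One well per compound | Doses: 5.6 µM nominal single concentration | Detection: Epi-absorbance fluorescence, 480 nm excitation, 530 nm emission | Incubation: 25 °C, 15 min preincubation, 25 min reaction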
# NALP3 yeast inh: inhibitors of NALP3 inflammasome in yeast; 0.39% of 330,000 active; Yeast reconstituted NLRP3/ASC/caspase-1, beta-gal luminescence, 24 h; inhibition, % at 10 µM;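 active = inhibition of 50% or more; inactive = inhibition below 50%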;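 also: plate controls were induced DMSO wells for no effect and uninduced yeast grown without galactose for full effect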
# PolyA inhibitor: blocks polyadenylation in yeast reporter cells; S. cerevisiae SKY197-pL101 polyadenylation reporter, beta-gal luminescence; efflux-impaired pdr1/pdr3 knockout yeast; score 100 = 6 SD above DMSO; activity score, % at 12 µM; 0.02% of 300,000 active; AID 1875;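 active = lowest replicate activity score at least 50, where 100 means six control SD above control mean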;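 also: yeast exposed to compound for 9 h at 30 °C; higher score means more reporter readthrough which indicates perturbed polyadenylation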
# SUMO Mot1 rescue: inhibitors of SUMOylation pathway: yeast Mot1-301 growth rescue | S. cerevisiae Mot1-301 growth rescue, ATP luminescence, 38.5C; percent above DMSO median, 100 means doubled | growth rescue, % at 18.8 µM | 1% of 320,000 active | AID 2716;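 active = every valid replicate shows activation above 250% relative to neutral control wells; inactive = the rest, any valid replicate at or below 250%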;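 also: OY570 slx delta 5 strain wells were the positive control but not used for scaling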
# An asterisk follows results filed as active; · = not tested or not shown. Hits are enriched below; roughly 2.9% of the tested compounds scored in any of these assays.
SMILES,NALP1 yeast inh,VIM-2 inh,IMP-1 inh,NALP3 yeast inh,PolyA inhibitor,SUMO Mot1 rescue
O=C(Nc1nccs1)C1CCCN(S(=O)(=O)c2cccnc2)C1 (stereo not drawn),25,0,4.8*,7,-7,0
CCCCN(C)CCNC(=O)c1cn(C)c(=O)c2c1c1ccccc1n2C,42*,7,2,8,-18,-10
Cc1ccc2nc3n(c(=O)c2c1)-c1cc(Cl)ccc1C(=O)NC3Cc1ccc(O)cc1 (stereo not drawn),·,·,·,13,·,-10
O=C(Cn1cnc2ccccc21)Nc1cccc(S(=O)(=O)N2CCCC2)c1,·,·,·,0,·,-10
CCCCCNC(=O)c1cn(CC)c2cc(N3CCN(C)CC3)c(F)cc2c1=O,25,3,0,14,12,361
O=C(NCCN1CCN(c2ccccc2)CC1)c1cccn2c(=O)c3cc(Cl)ccc3nc12,15,8.2*,-2,21,7,-8
Cn1nccc1C(=O)NC(=S)Nc1cc(Cl)cc(Cl)c1,1,-2,1,-7,1,334*
O=C(c1cccc2nccnc12)N1CCCC(Nc2ccc(F)c(F)c2)C1 (stereo not drawn),14,-3,-1,15,11,-24
O=C(O)Cc1ccc(NC(=O)C2CC=CCC2C(=O)O)cc1 (stereo not drawn),7,-4,-4,3,8,625*
CCC(C)Nc1nc(-c2ccccn2)nc2ccccc12 (stereo not drawn),7,8.2*,3,27,5,-2
CS(=O)(=O)c1ccccc1C(=O)N(CCc1ccccc1)Cc1ccccc1,12,-3,-2,-3,-10,-5
COc1ccc(-c2noc(CSc3nc(-c4ccccc4)cc(=O)[nH]3)n2)cc1,40*,-7,0,1,15,41
CCCCOC(=O)Nc1nnc(CC)s1,43*,0,0,33,-1,50
O=C(NC(=S)Nc1ccccc1Cl)c1ccco1,14,0,-2,-11,-5,355*
Cc1ccc(NC(=O)CS(=O)CC(=O)Nc2ccccc2-c2ccc(C)o2)cc1 (stereo not drawn),12,9.1*,3,5,-3,-10
CCc1ccc(NC(=O)C2CCC(CNC(=O)[C@@H]3Cc4ccccc4CN3)CC2)cc1 (stereo partly drawn),34*,-2,-4,5,22,5
Cc1cc([N+](=O)[O-])c2c(c1C)C1C=CCC1C(c1ccccn1)N2 (stereo not drawn),-28,1,5.9*,-3,-24,-4
NC(=O)[C@@H]1CCCNc2c(I)cc([N+](=O)[O-])cc2C(=O)N[C@@H](CCCN=C(N)N)C(=O)N[C@@H](CCCN=C(N)N)C(=O)N1,9,0,12*,11,·,-8
N#Cc1cn(Cc2ccccc2)c2ccccc12,27*,-4,-1,35,-17,0
CSCC(=O)N1CCc2ccc(NC(=O)c3ccccc3Cl)cc2C1,2,-2,-3,6,7,10
Cc1ccc(C)c(CSc2nnc([C@@H]3CCCN3)o2)c1,·,3,5.0*,11,14,19
NNc1cc(C(=O)O)ccc1Cl,-6,-1,-1,5,4,3
CC1C/C(=C/c2cccs2)C(=O)/C(=C/c2cccs2)C1 (stereo not drawn),35,3,-1,6,-13,41
O=C(c1ccccc1)N1CCN(S(=O)(=O)N2CCOCC2)CC1,4,-2,-4,11,-1,4
Cc1csc(=O)n1CC(=O)Nc1ccc(C(C)C)cc1,·,·,·,-5,·,·
CN(C)c1ccc(NC(=O)CN2CCN(CC(=O)Nc3ccc(F)cc3)CC2)cc1,37,-2,-4,8,17,8
O=C(N/N=C/c1ccccc1)c1cc(=O)[nH]c2ccccc12,28,-2,-4,14,-4,-3
